Experimental data taken from PubChem BioAssay.
Active and inactive are the calls of the source.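 The calls were made as follows, unless noted: active = inhibition of the reporter signal at or above 50%; inactive = inhibition below 50%.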

Experiments:
[1] = inhibitors of TNFa-induced NFkB p65 translocation, primary screen, imaging, HUVEC, MLSMR starter and 10KST1 sets (AID 438;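 active = inhibition above 20% together with a positive visual image hit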;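 also: compound added about 3h40 before a 20 min TNFalpha stimulation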;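 as to inhibition: signal is the nuclear over cytoplasmic p65 intensity ratio per well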); conditions: HUVEC TNFa-induced p65 nuclear translocation; cell count: measured here: nuclei count (cytotoxicity indicator), at 2.08 µM; inhibition: at 2 µM, stronger effect = higher value, 0% TNFa-plus-vehicle, 100% no-TNFa wells
[2] = reduction of polyQ htt aggregates in cells – imaging, exon1htt(103Q)mCFP cells, high-content imaging, primary screen (AID 483;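 active = visual image review flags a hit and inhibition of aggregation exceeds 20%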;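 also: compound exposure lasted 3 days before fixation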;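 as to nuclei count: percent of the per-plate median nuclei count of sample wells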); conditions: exon1htt(103Q)mCFP cell line, aggregate imaging, at 2 µM; inhibition of aggregation: stronger effect = higher value; nuclei count: measured here: cell count, toxicity
[3] = endothelial E-selectin expression blockers – imaging, HUVEC, immunofluorescence, MLSMR starter and 10KST1 sets, primary screen (AID 487;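 active = visually confirmed hit in the image check and inhibition above 20%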;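 as to inhibition: signal is fraction of cell area covered by stained E-selectin grains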;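 as to nuclei count: 100% = median nuclei count of all wells on the same plate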); conditions: HUVEC TNFalpha-induced E-selectin immunofluorescence imaging, at 2 µM; inhibition: stronger effect = higher value; nuclei count: measured here: cell number, toxicity
[4] = target: Voltage-gated potassium channel subunit beta-2 (Rattus norvegicus) (UniProt P62483); assay: inhibitors of rat Kvbeta2 reductase activity – biochemical, NADPH fluorescence, primary screen (AID 622;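 active = fluorescence slope higher than the sample average by over 3 SD, cut at about -0.22 in these data, passing the limit was not always enough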;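 also: slope of raw intensity against log time taken from 70 to 1610 s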); conditions: recombinant KvBeta, 4-cyanobenzaldehyde reduction, at 10 µM, stronger effect = higher value
[5] = target: Voltage-gated potassium channel subunit beta-2 (Rattus norvegicus) (UniProt P62483); assay: enhancers of rat Kvbeta2 NADPH turnover – biochemical, NADPH fluorescence, primary screen (AID 623;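 active = NADPH fluorescence slope more negative than the mean of all samples by about 3 SD, 99.7% confidence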;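 also: fluorescence intensity change per second fitted from 20 to 320 s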); conditions: Recombinant KvBeta, NADPH fluorescence decrease slope, 10 min; at 10 µM; stronger effect = lower value
[6] = target: Muscarinic acetylcholine receptor M4 (Homo sapiens) (UniProt P08173); assay: M4-linked GIRK flux change, two-sided – cell-based, HEK293 M4/GIRK, thallium flux, BTC-AM, M4 allosteric agonist project, primary screen (AID 625;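 active = fluorescence slope after compound addition differing from the mean of all tested samples at 99.7% confidence, mostly higher but some lower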;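 also: thallium influx through GIRK channels coupled to M4 in HEK293 cells with BTC-AM dye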); conditions: at 10 µM, actives lie on both sides
How it was run: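 Material: HEK293 cells with M4 receptor and GIRK channels; Times: cells overnight at 37 °C, BTC-AM loading 1 h, reads 2 min total; Technique: kinetic BTC-AM fluorescence sampled at 1 Hz, 10 s pre-addition baseline; Read-out basis: slope over 15–24 s of trace normalized to starting intensity; Controls: carbachol positive, DMSO negative.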

[7] = blockers of RIG-like receptor reporter activation – cell-based, Sendai virus stimulus, luciferase, 10K MLSCN set, TLR/RLR signaling modifier project, primary screen (AID 602276;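 active = inhibition at or above 50% at 10 µM; inactive = inhibition below 50%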;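 also: firefly luciferase from ISG56 promoter only with Renilla not read in this screen; 0% = Sendai virus plus DMSO and 100% = medium plus DMSO without virus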); conditions: HEK293 RL24 IRF3 luciferase reporter, at 10 µM, stronger effect = higher value
[8] = TLR3 IRF3 reporter activation blockers – cell-based, poly I:C stimulus, luciferase, 10K MLSCN set, primary screen (AID 602277); conditions: HEK293-TLR3 RL24 IRF3 luciferase reporter, at 10 µM, stronger effect = higher value

Muscarinic acetylcholine receptor M4 (Homo sapiens), sequence (P08173 whole entry, looked up): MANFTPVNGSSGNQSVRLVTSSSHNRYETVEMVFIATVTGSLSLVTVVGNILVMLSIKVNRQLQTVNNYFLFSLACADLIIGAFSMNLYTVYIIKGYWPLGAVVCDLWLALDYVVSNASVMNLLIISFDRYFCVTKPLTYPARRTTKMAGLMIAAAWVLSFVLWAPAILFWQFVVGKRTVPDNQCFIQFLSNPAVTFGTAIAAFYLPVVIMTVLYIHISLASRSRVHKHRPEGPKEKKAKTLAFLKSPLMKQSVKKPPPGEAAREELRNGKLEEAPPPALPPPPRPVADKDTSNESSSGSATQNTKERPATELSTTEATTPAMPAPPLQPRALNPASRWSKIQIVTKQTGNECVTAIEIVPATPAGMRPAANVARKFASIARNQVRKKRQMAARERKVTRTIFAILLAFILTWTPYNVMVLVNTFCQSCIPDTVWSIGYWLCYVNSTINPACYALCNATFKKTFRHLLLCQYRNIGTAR
Voltage-gated potassium channel subunit beta-2 (Rattus norvegicus), sequence (P62483 whole entry, looked up): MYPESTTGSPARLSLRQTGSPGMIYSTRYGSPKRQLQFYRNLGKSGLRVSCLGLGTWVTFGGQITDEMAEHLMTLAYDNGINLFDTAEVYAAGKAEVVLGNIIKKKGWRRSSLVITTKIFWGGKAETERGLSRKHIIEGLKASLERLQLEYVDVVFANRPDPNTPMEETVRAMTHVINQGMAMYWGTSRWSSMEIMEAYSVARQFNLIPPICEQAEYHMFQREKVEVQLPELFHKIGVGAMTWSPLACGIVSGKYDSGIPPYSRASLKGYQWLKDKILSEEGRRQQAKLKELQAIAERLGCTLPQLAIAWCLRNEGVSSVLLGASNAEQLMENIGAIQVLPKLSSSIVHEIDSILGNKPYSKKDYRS

Compound | cell count [1] | inhibition [1] | inhibition of aggregation [2] | nuclei count [2] | inhibition [3] | nuclei count [3] | fluorescence slope [4] | NADPH fluorescence slope [5] | fluorescence slope [6] | inhibition [7] | inhibition [8]
CC(=O)N1C(=O)C2(C(C#N)=C(N)Oc3cc(C)oc(=O)c32)c2ccccc21 (configuration not stated) | 438 | 3.8% (inactive) | -2.1% (inactive) | 108% | -54.5% (inactive) | 110% | -0.511 (inactive) | -0.00027 (inactive) | 0.00547 (inactive) | -9.7% (inactive) | -6.69% (inactive)
CCOC(=O)c1ccccc1NC(=O)COC(=O)C1=COCCO1 | 595 | -3.1% (inactive) | 14% (inactive) | 61.5% | -92% (inactive) | 95.5% | -0.286 (inactive) | -3.3e-05 (inactive) | 0.00593 (inactive) | 15.1% (inactive) | 2.55% (inactive)
CCOc1ccccc1NC(=O)N1C2CCCC1CC(NC(=O)C1CC1)C2 (configuration not stated) | 417 | -3.2% (inactive) | 6.6% (inactive) | 110% | -75.6% (inactive) | 97.6% | -0.515 (inactive) | 4.4e-06 (inactive) | 0.00474 (inactive) | 17.1% (inactive) | 23.8% (inactive)
Cc1c(NS(=O)(=O)c2ccc3c(c2)c(=O)n(C)c(=O)n3C)c(=O)n(-c2ccccc2)n1C | 394 | -4.4% (inactive) | -4.4% (inactive) | 124% | -27.8% (inactive) | 115% | -0.412 (inactive) | 0.000112 (inactive) | 0.00512 (inactive) | 11.2% (inactive) | 25% (inactive)
COC(=O)C1=C(C)OC(N)=C(C#N)C1c1ccccc1 (configuration not stated) | 428 | 1.7% (inactive) | 5.6% (inactive) | 114% | -73.1% (inactive) | 116% | -0.568 (inactive) | -6.5e-06 (inactive) | 0.0048 (inactive) | 11.5% (inactive) | 16.7% (inactive)
N#CC1=C(N)SC(N)=C(C#N)C1CCc1ccccc1 | 300 | -3.2% (inactive) | -16.8% (inactive) | 83% | -171% (inactive) | 104% | -0.543 (inactive) | -2e-06 (inactive) | 0.00612 (inactive) | 18% (inactive) | 26.3% (inactive)
O=C(NCCc1ccccc1)c1cc(-c2ccco2)on1 | 384 | -8.7% (inactive) | 7.8% (inactive) | 102% | -29.5% (inactive) | 96.5% | -0.473 (inactive) | -5.1e-05 (inactive) | 0.00445 (inactive) | -44.9% (inactive) | -169% (inactive)
